According to ChEMBL document CHEMBL6071141, “In vitro and in vivo evaluation of Bombesin-MMAE conjugates for targeted tumour therapy” (Eur J Med Chem, 2024):
Numbered stars: 1 amine (or outer) side, 2 acyl side, 3 side chain; on linkers, the order of the positions; unused ones are H or OH. Bridge positions count the residues as written; N and C are the ends. Square brackets hold non-standard residues; d marks the D form. Peptide text beside a SMILES is read from it. I, II: the chains in the order shown. * marks the point of attachment. Hexanoyl(6-succinimido-3yl) = O=C1CC([*:1])C(=O)N1CCCCCC(=O)[*:2]; Trp(3a,7a-dihydro) = N[C@@H](CC1=CNC2C=CC=CC12)C(=O)O; Dolaproine = CO[C@@H]([C@@H]1CCCN1)[C@@H](C)C(=O)O; X2 = O=C([C@H](CC1=CSC2C=CC=CC12)N[*:1])[*:2]; Dil = CC[C@H](C)[C@H](NC)[C@@H](CC(=O)O)OC; Sta = CC(C)C[C@H](N)[C@@H](O)CC(=O)O; PABC = O=C(OCc1ccc(N[*:1])cc1)[*:2]; X3 = C[C@@H](N*)[C@@H](O)c1ccccc1; Cit = NC(=O)NCCC[C@H](N)C(=O)O; PEG4 = NCCOCCOCCOCCOCCC(=O)O; NMeV = CN[C@H](C(=O)O)C(C)C; Nle = CCCC[C@H](N)C(=O)O; βAla = NCCC(=O)O

Experiments:
[1] = biological target: T1, Gastrin-releasing peptide receptor (Homo sapiens, UniProt P30550); assay: Displacement of 125 I- [Tyr4] from bombesin receptor 2 (unknown origin) assessed as inhibition by radioligand competitive binding assay
[2] = Displacement of 125 I- [Tyr4] from bombesin receptor 1 (unknown origin) assessed as inhibition by radioligand competitive binding assay; parameters: species or system Homo sapiens
[3] = biological target: T2, Bombesin receptor subtype-3 (Homo sapiens, UniProt P32247); assay: Displacement of 125 I- [Tyr4] from bombesin receptor 3 (unknown origin) assessed as inhibition by radioligand competitive binding assay
T2 sequence (P32247 whole entry): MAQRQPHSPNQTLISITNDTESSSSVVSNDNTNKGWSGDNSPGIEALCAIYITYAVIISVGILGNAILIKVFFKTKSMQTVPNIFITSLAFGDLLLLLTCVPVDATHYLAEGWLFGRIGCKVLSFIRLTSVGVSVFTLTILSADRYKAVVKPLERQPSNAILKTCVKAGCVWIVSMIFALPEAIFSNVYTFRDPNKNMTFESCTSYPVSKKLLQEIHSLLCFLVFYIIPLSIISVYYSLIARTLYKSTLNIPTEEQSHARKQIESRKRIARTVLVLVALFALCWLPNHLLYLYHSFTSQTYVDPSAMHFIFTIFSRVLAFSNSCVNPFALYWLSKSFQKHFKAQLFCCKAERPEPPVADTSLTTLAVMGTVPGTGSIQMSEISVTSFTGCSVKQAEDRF

[4] = Cytotoxicity against human PC-3 cells assessed as inhibition of cell growth incubated with compound for 72 hrs followed by further incubated for 72 hrs (single treatment) by CellTiter 96 aqueous assay; type: toxicity, cell-based
How it was run: (§1)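 PC-3 or MDA-MB-231 cells were treated the day after seeding with serial dilutions, from 2000 nM for conjugates and 100 nM for MMAE, for 72 h. Then the assay was stopped, or run 72 h more after a medium change (single) or re-treatment (double). Controls got 0.05 % DMSO. Read-out was MTS absorbance at 490 nm after 90 min. IC50 by non-linear regression; ≥2 experiments, triplicates.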

[5] = biological target: T1, Gastrin-releasing peptide receptor; assay: Displacement of 125 I- [Tyr4] from bombesin receptor 2 in human PC-3 cells assessed as inhibition by radioligand displacement assay; type: cell-based
How it was run: (§2)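 Competition binding on membrane preparations from PC-3 or MDA-MB-231 cells against ¹²⁵I-[Tyr⁴]-bombesin, with conjugates at 10 μM–10 pM. IC50 was taken as the concentration giving 50 % inhibition of tracer binding.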

[6] = Cytotoxicity against human PC-3 cells assessed as inhibition of cell growth incubated for 72 hrs by CellTiter 96 aqueous assay; type: toxicity, cell-based; how it was run: as §1
[7] = Cytotoxicity against human cells MDA-MB-231 assessed as inhibition of cell growth incubated for 72 hrs by CellTiter 96 aqueous assay; type: toxicity, cell-based; conditions: MDA-MB-231 cells; how it was run: as §1
[8] = Cytotoxicity against human MDA-MB-231 cells assessed as inhibition of cell growth incubated for 72 hrs and followed by treated with compound continued incubation for further 72 hrs (double treatment) after retreatment of compound by CellTiter 96 aqueous assay; type: toxicity, cell-based; how it was run: as §1
[9] = Cytotoxicity against human PC-3 cells assessed as inhibition of cell growth incubated for 72 hrs and followed by treated with compound continued incubation for further 72 hrs (double treatment) after retreatment of compound by CellTiter 96 aqueous assay; type: toxicity, cell-based; how it was run: as §1
[10] = biological target: T1, Gastrin-releasing peptide receptor; assay: Displacement of 125 I- [Tyr4] from bombesin receptor 2 in human MDA-MB-231 cells assessed as inhibition by radioligand displacement assay; type: cell-based; how it was run: as §2
[11] = Cytotoxicity against human MDA-MB-231 cells assessed as inhibition of cell growth incubated with compound for 72 hrs followed by further incubated for 72 hrs (single treatment) by CellTiter 96 aqueous assay; type: toxicity, cell-based; how it was run: as §1

T1 sequence (P30550 whole entry): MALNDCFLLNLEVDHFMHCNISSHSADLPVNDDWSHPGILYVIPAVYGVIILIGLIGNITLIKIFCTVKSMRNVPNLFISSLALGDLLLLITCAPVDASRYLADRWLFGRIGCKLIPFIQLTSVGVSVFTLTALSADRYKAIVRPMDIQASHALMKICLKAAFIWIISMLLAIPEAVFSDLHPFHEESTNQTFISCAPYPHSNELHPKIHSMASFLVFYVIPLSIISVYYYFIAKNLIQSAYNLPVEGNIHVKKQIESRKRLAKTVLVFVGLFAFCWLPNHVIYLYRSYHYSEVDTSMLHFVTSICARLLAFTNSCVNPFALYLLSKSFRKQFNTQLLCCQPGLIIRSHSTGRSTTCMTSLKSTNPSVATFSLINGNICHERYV

| SMILES | IC50 [1] [nM] | IC50 [2] [nM] | IC50 [3] [nM] | IC50 at 144 h [4] [nM] | IC50 [5] [nM] | IC50 at 72 h [6] [nM] | IC50 at 72 h [7] [nM] | IC50 at 144 h [8] [nM] | IC50 at 144 h [9] [nM] | IC50 [10] [nM] | IC50 at 144 h [11] [nM] |
| --- | --- | --- | --- | --- | --- | --- | --- | --- | --- | --- | --- |
| CC(=O)N[C@@H](CS)C(=O)N[C@H](Cc1ccccc1)C(=O)N[C@@H](CCC(N)=O)C(=O)N[C@@H](Cc1c[nH]c2ccccc12)C(=O)N[C@@H](C)C(=O)N[C@H](C(=O)NCCC(=O)N[C@@H](Cc1c[nH]cn1)C(=O)N[C@@H](CC(C)C)[C@@H](O)CC(=O)N[C@@H](CC(C)C)C(N)=O)C(C)C | 5290 | > 10000 | 5250 | – | – | – | – | – | – | – | – |
| CC(=O)N[C@H](Cc1ccccc1)C(=O)N[C@@H](CCC(N)=O)C(=O)N[C@@H](Cc1c[nH]c2ccccc12)C(=O)N[C@@H](C)C(=O)N[C@H](C(=O)NCC(=O)N[C@@H](Cc1c[nH]cn1)C(=O)N[C@@H](CC(C)C)[C@@H](O)CC(=O)N[C@@H](CC(C)C)C(=O)N[C@@H](CS)C(N)=O)C(C)C | > 10000 | > 10000 | 10.1 | – | – | – | – | – | – | – | – |
| CCCC[C@H](NC(=O)C[C@H](O)[C@H](CC(C)C)NC(=O)[C@H](Cc1c[nH]cn1)NC(=O)CCNC(=O)[C@@H](NC(=O)[C@H](C)NC(=O)[C@H](Cc1c[nH]c2ccccc12)NC(=O)[C@H](CCC(N)=O)NC(=O)[C@@H](Cc1ccccc1)NC(=O)[C@H](CS)NC(C)=O)C(C)C)C(N)=O | 2180 | > 10000 | > 10000 | – | – | – | – | – | – | – | – |
| CCCC[C@H](NC(=O)C[C@H](O)[C@H](CC(C)C)NC(=O)[C@H](Cc1c[nH]cn1)NC(=O)CNC(=O)[C@@H](NC(=O)[C@H](C)NC(=O)[C@H](Cc1c[nH]c2ccccc12)NC(=O)[C@H](CCC(N)=O)NC(=O)[C@@H](Cc1ccccc1)NC(C)=O)C(C)C)C(=O)N[C@@H](CS)C(N)=O | > 10000 | > 10000 | > 10000 | – | – | – | – | – | – | – | – |
| CC(=O)N[C@H](Cc1ccccc1)C(=O)N[C@@H](CCC(N)=O)C(=O)N[C@@H](Cc1c[nH]c2ccccc12)C(=O)N[C@@H](C)C(=O)N[C@H](C(=O)NCC(=O)N[C@@H](Cc1c[nH]cn1)C(=O)N[C@@H](CC(C)C)[C@@H](O)CC(=O)N[C@@H](CC(C)C)C(N)=O)C(C)C | – | > 10000 | 1.11 | – | – | – | – | – | – | – | – |
| CCCC[C@H](NC(=O)C[C@H](O)[C@H](CC(C)C)NC(=O)[C@H](Cc1c[nH]cn1)NC(=O)CCNC(=O)[C@@H](NC(=O)[C@H](C)NC(=O)[C@H](Cc1c[nH]c2ccccc12)NC(=O)[C@H](CCC(N)=O)NC(=O)[C@@H](Cc1ccccc1)NC(C)=O)C(C)C)C(N)=O (Ac-[dF]QWAV[βAla]H[Sta][Nle]-NH2) | > 10000 | > 10000 | > 10000 | – | – | – | – | – | – | – | – |
| CCCC[C@H](NC(=O)C[C@H](O)[C@H](CC(C)C)NC(=O)[C@H](Cc1c[nH]cn1)NC(=O)CN(C)C(=O)[C@@H](NC(=O)[C@H](C)NC(=O)[C@H](Cc1c[nH]c2ccccc12)NC(=O)[C@H](CCC(N)=O)NC(=O)[C@@H](Cc1ccccc1)NC(C)=O)C(C)C)C(=O)N[C@@H](CS)C(N)=O | > 10000 | > 10000 | > 1000 | – | – | – | – | – | – | – | – |
| CCCC[C@H](NC(=O)[C@H](CC(C)C)NC(=O)[C@H](Cc1c[nH]cn1)NC(=O)CNC(=O)[C@@H](NC(=O)[C@H](C)NC(=O)[C@H](CC1=CNC2C=CC=CC12)NC(=O)[C@H](CCC(N)=O)NC(=O)[C@H](CC(N)=O)NC(=O)CCOCCOCCOCCOCCNC(=O)[C@H](CSC1CC(=O)N(CCCCCC(=O)N[C@@H](CCC(=O)O)C(=O)NCC(=O)N[C@@H](CCCNC(N)=O)C(=O)Nc2ccc(COC(=O)N(C)[C@H](C(=O)N[C@H](C(=O)N(C)[C@@H]([C@@H](C)CC)[C@@H](CC(=O)N3CCC[C@H]3[C@H](OC)[C@@H](C)C(=O)N[C@H](C)[C@@H](O)c3ccccc3)OC)C(C)C)C(C)C)cc2)C1=O)NC(C)=O)C(C)C)C(N)=O (stereo partly specified) (I: Ac-C[PEG4]NQ[Trp(3a,7a-dihydro)]AVGHL[Nle]-NH2 / II: EG[Cit][PABC][NMeV]V[Dil][Dolaproine]-X3; linker I:1-II:N via Hexanoyl(6-succinimido-3yl)) | – | – | – | 248 | 83.2 | 830 | 1260 | 217 | 200 | 79.3 | 270 |
| CCCC[C@H](NC(=O)C[C@H](O)[C@H](CC(C)C)NC(=O)[C@H](Cc1c[nH]cn1)NC(=O)CCNC(=O)[C@@H](NC(=O)[C@H](C)NC(=O)[C@H](Cc1c[nH]c2ccccc12)NC(=O)[C@H](CCC(N)=O)NC(=O)[C@@H](Cc1ccccc1)NC(C)=O)C(C)C)C(=O)N[C@@H](CS)C(N)=O | > 10000 | > 10000 | > 1000 | – | – | – | – | – | – | – | – |
| CC(=O)N[C@@H](CS)C(=O)N[C@H](C(=O)N[C@@H](CC(C)C)[C@@H](O)CC(=O)N[C@H](Cc1ccccc1)C(=O)N[C@H](CCC(N)=O)C(=O)NCC(=O)N[C@@H](CC(C)C)C(=O)N[C@@H](C)C(=O)N[C@@H](Cc1c[nH]c2ccccc12)C(=O)N[C@@H](Cc1c[nH]cn1)C(N)=O)C(C)C | 4750 | > 10000 | > 10000 | – | – | – | – | – | – | – | – |
| CCCC[C@H](NC(=O)[C@H](CC(C)C)NC(=O)[C@H](Cc1c[nH]cn1)NC(=O)CNC(=O)[C@@H](NC(=O)[C@H](C)NC(=O)[C@H](CC1=CSC2C=CC=CC12)NC(=O)[C@H](CCC(N)=O)NC(=O)[C@H](CC(N)=O)NC(=O)CCOCCOCCOCCOCCNC(=O)[C@H](CSC1CC(=O)N(CCCCCC(=O)N[C@@H](CCC(=O)O)C(=O)NCC(=O)N[C@@H](CCCNC(N)=O)C(=O)Nc2ccc(COC(=O)N(C)[C@H](C(=O)N[C@H](C(=O)N(C)[C@@H]([C@@H](C)CC)[C@@H](CC(=O)N3CCC[C@H]3[C@H](OC)[C@@H](C)C(=O)N[C@H](C)[C@@H](O)c3ccccc3)OC)C(C)C)C(C)C)cc2)C1=O)NC(C)=O)C(C)C)C(N)=O (stereo partly specified) (I: Ac-C[PEG4]NQ[X2]AVGHL[Nle]-NH2 / II: EG[Cit][PABC][NMeV]V[Dil][Dolaproine]-X3; linker I:1-II:N via Hexanoyl(6-succinimido-3yl)) | – | – | – | 216 | 80.7 | 782 | 1260 | 217 | 165 | 82.4 | 268 |
| CC(=O)N[C@@H](CS)C(=O)N[C@H](Cc1ccccc1)C(=O)N[C@@H](CCC(N)=O)C(=O)N[C@@H](Cc1c[nH]c2ccccc12)C(=O)N[C@@H](C)C(=O)N[C@H](C(=O)N(C)CC(=O)N[C@@H](Cc1c[nH]cn1)C(=O)N[C@@H](CC(C)C)[C@@H](O)CC(=O)N[C@@H](CC(C)C)C(N)=O)C(C)C | 36.3 | > 10000 | 3600 | – | – | – | – | – | – | – | – |
| CCCC[C@H](NC(=O)C[C@H](O)[C@H](CC(C)C)NC(=O)[C@H](Cc1c[nH]cn1)NC(=O)CCNC(=O)[C@@H](NC(=O)[C@H](C)NC(=O)[C@H](Cc1c[nH]c2ccccc12)NC(=O)[C@H](CCC(N)=O)NC(=O)[C@@H](Cc1ccccc1)NC(=O)[C@H](CSC1CC(=O)N(CCCCCC(=O)N[C@H](C(=O)N[C@@H](CCCNC(N)=O)C(=O)Nc2ccc(COC(=O)N(C)[C@H](C(=O)N[C@H](C(=O)N(C)[C@@H]([C@@H](C)CC)[C@@H](CC(=O)N3CCC[C@H]3[C@H](OC)[C@@H](C)C(=O)N[C@H](C)[C@@H](O)c3ccccc3)OC)C(C)C)C(C)C)cc2)C(C)C)C1=O)NC(C)=O)C(C)C)C(N)=O (stereo partly specified) | – | – | – | 132 | – | 852 | 1280 | 176 | 121 | – | 218 |
